Results reported in paper PMC3421229 (International Journal of Biological Sciences, 2012).

How the values were obtained:
[1] = target: T1, LdisPBP2 (Lymantria dispar, UniProt O16106); assay: fluorescence titration of 1-NPN with LdisPBP2; assay type: binding; conditions: dissociation constant of the LdisPBP2/1-NPN complex
T1 sequence (O16106 21-165): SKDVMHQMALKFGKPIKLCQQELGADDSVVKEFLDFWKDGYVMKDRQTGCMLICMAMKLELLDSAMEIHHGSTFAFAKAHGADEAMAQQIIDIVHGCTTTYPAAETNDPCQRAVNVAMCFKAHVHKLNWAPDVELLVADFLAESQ
Method in brief: (§1)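 Recombinant His-tagged PBP from E. coli, Ni-resin and gel-filtration purified. A 2 μM protein solution in 50 mM Tris-HCl pH 7.3 or 50 mM Na2HPO4-citric acid pH 5.5 was titrated with 1-NPN (1 mM methanol stock) to 1–20 μM final. 25°C; excitation 337 nm, emission 370–470 nm, 10 nm slits. Kd calculated from the binding curve; three independent measurements.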

[2] = target: T2, LdisPBP1 (Lymantria dispar, UniProt O16105); assay: fluorescence titration of 1-NPN with LdisPBP1; assay type: binding; conditions: dissociation constant of the LdisPBP1/1-NPN complex
T2 sequence (O16105 20-162): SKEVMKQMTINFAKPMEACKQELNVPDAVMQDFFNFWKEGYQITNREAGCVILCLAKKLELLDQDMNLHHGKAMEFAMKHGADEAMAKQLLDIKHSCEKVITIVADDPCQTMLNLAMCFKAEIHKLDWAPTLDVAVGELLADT
Method in brief: as §1

[3] = test system: PBP1; conditions: cited from earlier work
[4] = test system: male L.dispar; assay: initial field experiment, attraction of male moths; assay type: in vivo, Lymantria dispar; conditions: initial field experiment (data not shown)
[5] = target: T2, LdisPBP1; assay: competitive fluorescence binding assay with 1-NPN as probe, LdisPBP1
Method in brief: (§2)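 N-terminally His-tagged recombinant PBP was expressed in E. coli BL21(DE3) (0.25 mM IPTG, 18°C overnight), then purified by Ni-resin and gel filtration. 2 μM protein plus 2 μM 1-NPN in 50 mM Tris-HCl pH 7.3 or 50 mM Na2HPO4-citric acid pH 5.5, at 25°C; ex 337 nm, em 370–470 nm. Competitors (1 mM methanol stock) at 2–20 μM. IC50 = half-maximal fluorescence reduction; Ki = IC50/(1+[1-NPN]/K1-NPN). Triplicates.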

[6] = target: T1, LdisPBP2; assay: competitive fluorescence binding assay with 1-NPN as probe, LdisPBP2
Method in brief: as §2

[7] = test system: gypsy moth; conditions: cited from earlier work
[8] = PBP1[Ki(μM)] pH5.5, pH 5.5, n=3, 2 μM protein and 1-NPN
[9] = PBP1[Ki(μM)] pH7.3, pH 7.3, n=3, 2 μM protein and 1-NPN
[10] = PBP2[Ki(μM)] pH5.5, pH 5.5, n=3, 2 μM protein and 1-NPN
[11] = PBP2[Ki(μM)] pH7.3, pH 7.3, n=3, 2 μM protein and 1-NPN

Row | Ki [5, 8] | Ki [5, 9] | Ki [6, 10] | Ki [6, 11] | SMILES | Kd ([1]; pH 5.5) | Kd ([1]; pH 7.3) | Kd ([2]; pH 5.5) | Kd ([2]; pH 7.3) | binding preference of PBP1 for pheromone enantiomers [3] | attraction of male L.dispar compared with (+)-D alone [4] | effect on the pheromone [7]
1 | 2.2 ± 0.01 µM | 3.25 ± 0.02 µM | 3.54 ± 0.01 µM | 1.97 ± 0.01 µM | O=C(CCCCC(=O)OCC1CCC2OC2C1)OCC1CCC2OC2C1 (stereo not shown) [Bis, Bis(3,4-epoxycyclohexylmethyl) adipate] |  |  |  |  |  | reverse | 
2 | 6.33 ± 0.18 µM | 2.99 ± 0.08 µM | 5.14 ± 0.06 µM | 2.46 ± 0.02 µM | OCCCCC1OC12CC2 (stereo not shown) [OXP2, 4-(1-oxaspiro[2.2]pent-2-yl)butan-1-ol] |  |  |  |  |  |  | enhanced that of pheromone
3 | 3.05 ± 0.01 µM | 2.93 ± 0.02 µM | 6.06 ± 0.06 µM | 5.32 ± 0.07 µM | O=Cc1ccccc1O [Sal, Salicylaldehyde] |  |  |  |  |  | reverse | 

Second part, the compound before the results:

Row | SMILES | Ki [5, 8] | Ki [5, 9] | Ki [6, 10] | Ki [6, 11] | Kd ([1]; pH 5.5) | Kd ([1]; pH 7.3) | Kd ([2]; pH 5.5) | Kd ([2]; pH 7.3) | binding preference of PBP1 for pheromone enantiomers [3] | attraction of male L.dispar compared with (+)-D alone [4] | effect on the pheromone [7]
4 | c1ccc(Nc2cccc3ccccc23)cc1 [1-NPN, N-phenyl-1-naphthylamine] |  |  |  |  | 8740 ± 2050 nM | 2030 ± 420 nM | 1710 ± 200 nM | 1770 ± 310 nM |  |  | 
5 | CCCCCCCCCC[C@H]1O[C@H]1CCCCC(C)C [(-)-disparlure] |  |  |  |  |  |  |  |  | preferentially bound |  | 
6 | CCCCCCCCCCC1OC12CC2 (stereo not shown) [OXP1, 2-decyl-1-oxaspiro[2.2]pentane] | 0.68 ± 0.01 µM | 1.87 ± 0.01 µM | 1.88 ± 0.02 µM | 1.85 ± 0.02 µM |  |  |  |  |  |  | inhibited the effect of the pheromone
